The test system of one series is HCT-15. As to the kind of experiment: Cytotoxicity against COX deficient human HCT15 cells after 24 hrs by MTT assay. To be noted: HCT-15, 24 h. Type of series: functional, cell-based. The gist of the method:
(§1)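 Human cancer cell lines were exposed to compound and cell viability was read at 24 h. IC50 values were calculated from the viability data. Mean ± SEM of at least four experiments, each run in triplicate.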

The subject of series [1] is HT-29. As to the kind of experiment: Cytotoxicity against human HT-29 cells expressing COX1 and COX2 after 24 hrs by MTT assay. Type of series: functional, cell-based. To be noted: HT-29, 24 h. The gist of the method: as §1
The subject of another series is SW480. As to the kind of experiment: Cytotoxicity against human SW480 cells expressing COX1 after 24 hrs by MTT assay. To be noted: SW480, 24 h. Type of series: functional, cell-based. The gist of the method:
as §1

For a further series, the system named is MDA-MB-231. Nature of the series: Cytotoxicity against ER deficient human MDA-MB-231 cells after 24 hrs by MTT assay. Type of series: functional, cell-based. The conditions noted are these: MDA-MB-231, 24 h. The method, boiled down:
as §1

The next series deals with SK-BR-3. Nature of the series: Cytotoxicity against ER deficient human SKBR3 cells after 24 hrs by MTT assay. Type of series: functional, cell-based. The conditions noted are these: SK-BR-3, 24 h. The gist of the method: as §1
Another series relates to MCF7. As to the kind of experiment: Cytotoxicity against human MCF7 cells expressing ER after 24 hrs by MTT assay. Type of series: functional, cell-based. The conditions noted are these: MCF7, 24 h. The method, boiled down:
as §1

The subject of the next series is MIA PaCa-2. As to the kind of experiment: Cytotoxicity against COX deficient human MIAPaCa2 cells after 24 hrs by MTT assay. To be noted: MIA PaCa-2, 24 h. Type of series: functional, cell-based. The gist of the method:
as §1

In another series the test system is BXPC-3. As to the kind of experiment: Cytotoxicity against human BxPC3 cells expressing COX1 and COX2 after 24 hrs by MTT assay. Type of series: functional, cell-based. To be noted: BXPC-3, 24 h. The method, boiled down: as §1
For a further series, the system named is A549. Nature of the series: Cytotoxicity against human A549 cells after 24 hrs by MTT assay. Type of series: functional, cell-based. The conditions noted are these: A549, 24 h. The gist of the method: as §1
The subject of the next series is LNCaP. As to the kind of experiment: Cytotoxicity against human LNCAP cells after 24 hrs by MTT assay. Type of series: functional, cell-based. The method, boiled down:
as §1

The subject of the next series is Jurkat. As to the kind of experiment: Cytotoxicity against human Jurkat cells expressing COX1 and COX2 after 24 hrs by MTT assay. Type of series: functional, cell-based. The gist of the method:
as §1

Series [2] deals with HT-29. As to the kind of experiment: Ratio of aspirin IC50 to compound IC50 for human HT-29 cells expressing COX1 and COX2 after 24 hrs by MTT assay. Type of series: functional. The method, boiled down: as §1
Series [3] deals with Rattus norvegicus. Nature of the series: Antiinflammatory activity in rat assessed as reduction of carrageenan-induced paw volume at 0.56 mmol/kg after 1 to 3 hrs. Type of series: functional.
Series [4] concerns Rattus norvegicus. Nature of the series: Antiinflammatory activity in rat assessed as reduction of carrageenan-induced paw volume at 0.56 mmol/kg after 6 hrs. Type of series: functional.
The subject of series [5] is Rattus norvegicus. As to the kind of experiment: Antiinflammatory activity in rat assessed as reduction of carrageenan-induced paw volume at 0.56 mmol/kg after 1 hr. Type of series: functional.
Series [6] relates to Rattus norvegicus. As to the kind of experiment: Antiinflammatory activity in rat assessed as increase of carrageenan-induced TNFalpha level in plasma at 0.56 mmol/kg by ELISA. Type of series: functional.
The test system of series [7] is Rattus norvegicus. As to the kind of experiment: Antiinflammatory activity in rat assessed as reduction of carrageenan-induced PGE2 level in paw exudates at 0.21 mmol/kg by […] (reference value: 82 +/- 2 pg/mg). Type of series: functional.
The test system of series [8] is HT-29. Nature of the series: Cytotoxicity against human HT-29 cells expressing COX1 and COX2 assessed as lactate dehydrogenase release after 2 to 24 hrs. Type of series: functional, cell-based. The method, boiled down:
(§2)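 HT-29 colon cancer cells were treated with several concentrations for 2, 4, 6, 8 or 24 h. Cytotoxicity was read as LDH release (%) relative to untreated controls.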

Series [9] relates to HT-29. Nature of the series: Cytotoxicity against human HT-29 cells expressing COX1 and COX2 assessed as lactate dehydrogenase release at IC50 to 4 times IC50. The conditions noted are these: TDE = time-dependent effect. Type of series: functional, cell-based. The gist of the method:
as §2

Series [10] has as its system HT-29. As to the kind of experiment: Cytotoxicity against human HT-29 cells expressing COX1 and COX2 assessed as lactate dehydrogenase release at 4 times IC50 after 24 hrs. Type of series: functional. The gist of the method:
as §2

The test system of series [11] is HT-29. As to the kind of experiment: Cytotoxicity against human HT-29 cells expressing COX1 and COX2 assessed as lactate dehydrogenase release at IC50 after 2 to 8 hrs. Type of series: functional. The gist of the method:
as §2

Series [12] has as its system HT-29. As to the kind of experiment: Cytotoxicity against human HT-29 cells expressing COX1 and COX2 assessed as lactate dehydrogenase release at 4 times IC50 after 2 to 8 hrs. Type of series: functional. The method, boiled down: as §2
The subject of series [13] is Rattus norvegicus. Nature of the series: In vivo drug metabolism in carrageenan treated rat assessed as increase of H2S release in plasma by […]. Type of series: ADME, organism-based. The gist of the method: (§3)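 Blood was collected at the end of the carrageenan paw edema study from rats given vehicle, the reference or the test compound (0.21 or 0.52 mmol/kg). Plasma NOx and H2S were quantified. Mean ± SEM, four rats per group.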

The subject of series [14] is Rattus norvegicus. As to the kind of experiment: Antiinflammatory activity in rat assessed as reduction of carrageenan-induced paw volume at 0.21 mmol/kg after 3 hrs. Type of series: functional.
In series [15] the test system is Rattus norvegicus. Nature of the series: Antiinflammatory activity in rat assessed as reduction of carrageenan-induced paw volume at 0.21 mmol/kg after 6 hrs. Type of series: functional.
The test system of series [16] is Rattus norvegicus. Nature of the series: Antiinflammatory activity in rat assessed as reduction of carrageenan-induced paw volume at 0.21 mmol/kg after 1 hr. Type of series: functional.
The species named for series [17] is Rattus norvegicus. Nature of the series: Antiinflammatory activity in rat assessed as reduction of carrageenan-induced paw volume measured after 6 hrs. Type of series: functional, organism-based.
Series [18] deals with Rattus norvegicus. As to the kind of experiment: In vivo drug metabolism in carrageenan treated rat assessed as increase of nitric oxide release in plasma by Griess reaction. Type of series: ADME, organism-based. The method, boiled down:
as §3

Series [19] relates to Rattus norvegicus. As to the kind of experiment: Antiinflammatory activity in rat assessed as reduction of carrageenan-induced TNFalpha level in plasma at 0.52 mmol/kg by ELISA. Type of series: functional.
The test system of series [20] is Rattus norvegicus. Nature of the series: Antiinflammatory activity in rat assessed as reduction of carrageenan-induced TNFalpha level in plasma at 0.21 mmol/kg by ELISA. Type of series: functional.
The test system of series [21] is Rattus norvegicus. As to the kind of experiment: Antiinflammatory activity in rat assessed as reduction of carrageenan-induced paw volume at 0.52 mmol/kg after 1 to 2 hrs. Type of series: functional.
Series [22] has as its system Rattus norvegicus. As to the kind of experiment: Antiinflammatory activity in rat assessed as reduction of carrageenan-induced paw volume at 0.52 mmol/kg after 2 to 6 hrs. Type of series: functional.
In series [23] the test system is Rattus norvegicus. As to the kind of experiment: Antiinflammatory activity in rat assessed as reduction of carrageenan-induced PGE2 level in paw exudates at 0.52 mmol/kg by […] (reference value: 82 +/- 2 pg/mg). Type of series: functional.
For series [24], the system named is Rattus norvegicus. Nature of the series: Antiinflammatory activity in rat assessed as reduction of carrageenan-induced COX1 expression in paw exudates at 0.21 to 0.52 mmol/kg by Western blot analysis. Type of series: functional, organism-based.
The species named for series [25] is Rattus norvegicus. Nature of the series: Antiinflammatory activity in rat assessed as reduction of carrageenan-induced COX2 expression in paw exudates by Western blot analysis. Type of series: functional, organism-based.

Active and inactive are the calls of the source. No cut-off for these calls is given here.

For the compound `O=C(CCCC[C@@H]1CCSS1)Oc1ccccc1C(=O)OCCCCO[N+](=O)[O-]`, the IC50 in the series with HCT-15 is 0.52 µM; in the series on HT-29 [1], 0.3 µM; with SW480 it was 0.6 µM; with MDA-MB-231, 0.8 µM; with SK-BR-3 it was 0.55 µM; in the series with MCF7, 0.28 µM. In addition, the IC50 with MIA PaCa-2 is 0.8 µM; in the series on BXPC-3, 0.7 µM; with A549, 0.3 µM; in the series with LNCaP, 0.5 µM; in the series on Jurkat it was 0.24 µM. For the same compound, the “Ratio IC50” value in the series on HT-29 [2] is listed as >16000.

Turning to `CC(=O)Oc1ccccc1C(=O)O` [ASPIRIN], the IC50 with HCT-15, with SW480, with MDA-MB-231, in the series with SK-BR-3, in the series on MCF7 and with MIA PaCa-2 was > 5000 µM in each case. Besides, the 50% inhibitory concentration (IC50) in the series on BXPC-3, with A549, in the series on LNCaP and in the series on Jurkat was > 5000 µM throughout. For the same compound, the Activity came to 0.35 mL with Rattus norvegicus [3]; 0.35 mL with Rattus norvegicus [4]; 0.4 mL with Rattus norvegicus [5]; 200 pg/mL with Rattus norvegicus [6]; 12 pg/mg in the series on Rattus norvegicus [7].

In the case of `NC(=S)c1ccc(OC(=O)c2ccccc2OC(=O)CCCO[N+](=O)[O-])cc1`, the IC50 turned out to be 5.9 µM in the series with HCT-15; 7.5 µM with HT-29 [1]; 5.3 µM with SW480; 6 µM with MDA-MB-231; 6.5 µM in the series with SK-BR-3; 5.7 µM in the series on MCF7. Moreover, the IC50 in the series with MIA PaCa-2 amounted to 4.8 µM; in the series with BXPC-3, 5.5 µM; in the series with A549, 6.5 µM; with LNCaP it was 4.3 µM; in the series on Jurkat, 7 µM. Further, the “Ratio IC50” value in the series with HT-29 [2] was >600.

For `O=C(CCC(=O)Oc1ccccc1C(=O)Oc1ccc(-c2cc(=S)ss2)cc1)OCCCCO[N+](=O)[O-]`, the IC50 was determined as 0.09 µM in the series with HCT-15; 0.08 µM in the series on HT-29 [1]; 0.097 µM with SW480; 0.085 µM in the series with MDA-MB-231; 0.088 µM in the series with SK-BR-3; 0.07 µM in the series with MCF7. For the same compound, the IC50 with MIA PaCa-2 worked out at 0.102 µM; in the series with BXPC-3 it was 0.1 µM; in the series with A549, 0.12 µM; in the series with LNCaP, 0.1 µM; with Jurkat it was 0.09 µM. Also, the “Ratio IC50” value in the series on HT-29 [2] was >60000.

Regarding `O=C(CCCO[N+](=O)[O-])Oc1ccccc1C(=O)Oc1ccc(-c2cc(=S)ss2)cc1`, the 50% inhibitory concentration (IC50) in the series on HCT-15 is 0.05 µM; in the series on HT-29 [1] it was 0.048 µM; in the series on SW480, 0.06 µM; in the series on MDA-MB-231, 0.1 µM; in the series on SK-BR-3, 0.075 µM; in the series on MCF7, 0.28 µM. Besides, the 50% inhibitory concentration (IC50) in the series with MIA PaCa-2 was 0.047 µM; in the series on BXPC-3 it was 0.057 µM; in the series with A549, 0.05 µM; in the series on LNCaP it was 0.088 µM; with Jurkat it was 0.1 µM. For the same compound, in the series with HT-29 [2], the “Ratio IC50” value is given as 100000. For the same compound, the Activity result is “Dose-dependent effect” in the series on HT-29 [8]; “tde” with HT-29 [9]; <10% with HT-29 [10]; 0.5% in the series with HT-29 [11]; 1% in the series on HT-29 [12]; 0.6 mL with Rattus norvegicus [14]. The Activity is 0.4 mL in the series on Rattus norvegicus [15]; 0.5 mL in the series on Rattus norvegicus [16]; “Dose-dependent effect” in the series filed under Rattus norvegicus [17]; 40 pg/mL with Rattus norvegicus [19]; 55 pg/mL with Rattus norvegicus [20]; 0.45 mL in the series with Rattus norvegicus [21]. Moreover, the figures for the Activity with Rattus norvegicus [22], in the series with Rattus norvegicus [7] and in the series with Rattus norvegicus [23] were 0.35 mL, 42 pg/mg and 21 pg/mg, respectively. The Drug metabolism entry in the series with Rattus norvegicus [13] and with Rattus norvegicus [18] was “Dose-dependent effect” throughout. In addition, the inhibition entry with Rattus norvegicus [24] is “Active”. The inhibition result in the series listed under Rattus norvegicus [25] was “Dose-dependent effect”.

For the origin of these results see ChEMBL document CHEMBL2046423, “NOSH-Aspirin: A Novel Nitric Oxide-Hydrogen Sulfide-Releasing Hybrid: A New Class of Anti-inflammatory Pharmaceuticals” (ACS Med Chem Lett, 2012).
